The values below come from ChEMBL document CHEMBL1154092, “Chiral 3-(4,5-dihydrooxazol-2-yl)phenyl alkylcarbamates as novel FAAH inhibitors: Insight into FAAH enantioselectivity by molecular docking and interaction fields” (Eur J Med Chem, 2009).

Experiment [1] deals with T1, Fatty-acid amide hydrolase 1 (Rattus norvegicus, UniProt P97612).
T1 sequence (P97612 whole entry): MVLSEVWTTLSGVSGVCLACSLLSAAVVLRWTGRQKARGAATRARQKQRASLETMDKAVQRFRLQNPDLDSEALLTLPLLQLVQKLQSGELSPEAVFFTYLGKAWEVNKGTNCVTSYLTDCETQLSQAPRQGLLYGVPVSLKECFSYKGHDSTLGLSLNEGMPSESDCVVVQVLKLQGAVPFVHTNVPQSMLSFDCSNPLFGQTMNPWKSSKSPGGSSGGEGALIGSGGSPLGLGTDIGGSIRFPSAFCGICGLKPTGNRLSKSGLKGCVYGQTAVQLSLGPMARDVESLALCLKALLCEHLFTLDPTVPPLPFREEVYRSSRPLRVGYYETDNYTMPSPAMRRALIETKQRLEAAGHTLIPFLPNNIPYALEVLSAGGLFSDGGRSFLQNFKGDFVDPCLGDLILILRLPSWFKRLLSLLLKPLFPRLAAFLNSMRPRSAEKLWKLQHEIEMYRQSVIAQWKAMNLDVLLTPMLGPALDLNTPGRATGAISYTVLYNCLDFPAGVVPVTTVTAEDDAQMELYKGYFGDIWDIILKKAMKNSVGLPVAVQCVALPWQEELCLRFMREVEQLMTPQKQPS
The experiment is described as follows: Inhibition of FAAH in Wistar rat brain assessed as by liquid scintillation counting. Put shortly: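 Rat cerebrum homogenate (8-week male Wistar, whole brain minus cerebellum, 10,000g supernatant in 0.1 M K phosphate pH 7.4) as enzyme, 18 µg protein. Preincubated with compound 10 min at 37 °C, then 2 μM [³H]AEA (ethanolamine 1-³H) added for 10 min at 37 °C. Buffer has 0.5% BSA, DMSO up to 5%. Stopped with EtOAc. Aqueous [³H]ethanolamine counted. Three independent experiments in duplicate; IC50 by nonlinear regression.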

The target in experiment [2] is T2, Monoglyceride lipase (Homo sapiens) (UniProt Q99685).
T2 sequence (whole entry): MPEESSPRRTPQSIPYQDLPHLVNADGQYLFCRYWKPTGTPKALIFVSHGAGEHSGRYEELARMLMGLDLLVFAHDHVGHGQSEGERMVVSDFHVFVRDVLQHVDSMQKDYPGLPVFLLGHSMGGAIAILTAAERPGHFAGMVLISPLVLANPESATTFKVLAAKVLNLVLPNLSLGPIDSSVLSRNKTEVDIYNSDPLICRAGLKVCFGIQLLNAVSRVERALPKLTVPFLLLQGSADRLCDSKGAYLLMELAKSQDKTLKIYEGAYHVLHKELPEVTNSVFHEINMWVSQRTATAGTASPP
The experiment is described as follows: Inhibition of human recombinant MGL by liquid scintillation counting. The settings on record: concentration not given here. Put shortly:
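hrMGL preincubated with compound 10 min at 37 °C in 50 mM Tris-HCl pH 7.4, 1 mM EDTA, 0.5% BSA, DMSO ≤5%. Then [³H]2-oleoylglycerol (glycerol-1,2,3-³H) added to 50 μM final for 10 min at 37 °C. Stopped with EtOAc. Aqueous-phase [³H]glycerol counted by liquid scintillation.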

In experiment [3] the target is T3, Monoglyceride lipase (Rattus norvegicus) (UniProt Q8R431).
T3 sequence (whole entry): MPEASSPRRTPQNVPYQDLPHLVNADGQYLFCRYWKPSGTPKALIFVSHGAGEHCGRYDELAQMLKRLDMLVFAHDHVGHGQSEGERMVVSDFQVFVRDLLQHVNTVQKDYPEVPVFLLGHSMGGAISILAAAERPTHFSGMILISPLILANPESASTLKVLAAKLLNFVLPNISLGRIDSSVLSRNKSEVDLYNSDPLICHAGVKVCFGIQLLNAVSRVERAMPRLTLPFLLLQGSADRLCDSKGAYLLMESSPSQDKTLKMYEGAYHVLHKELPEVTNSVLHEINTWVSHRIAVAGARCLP
The experiment is described as follows: Inhibition of MGL in Wistar rat cerebellar membrane at 100 uM by reversed-phase HPLC relative to control. The class given is cell membranes. The settings on record: Cerebellum. Put shortly:
(§1)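 Cerebellar membranes from 4-week male Wistar rats. 10 µg protein preincubated with compound 30 min at 25 °C in Tris-HCl pH 7.4, EDTA, 0.5% BSA, 1.25% DMSO. Incubation 90 min at 25 °C with 5 µg protein and 50 μM 2-AG (100 mM NaCl, 5 mM MgCl₂). Stopped with acidified acetonitrile at 0 and 90 min. Arachidonic acid by C18 HPLC, UV 211 nm. Activity as % of control, n = 2.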

For experiment [4], the target named is T3, Monoglyceride lipase (Rattus norvegicus). The experiment is described as follows: Inhibition of MGL in Wistar rat cerebellar membrane at 1 uM by reversed-phase HPLC relative to control. The class given is cell membranes. The following applies: Cerebellum. Put shortly:
as §1

pIC50: −log10 of the molar value.

The term pIC50 denotes −log10 of the IC50, conventionally taken in molar units. As a reminder, the inhibition is the percentage by which the read-out fell short of the control. With `C[C@H]1CN=C(c2cccc(OC(=O)NC3CCCCC3)c2)O1`, in experiment [1], the pIC50 is 8.17. In addition, in experiment [2], the inhibition was determined as 14%.

Turning to `COC(=O)[C@@H]1COC(c2cccc(OC(=O)NC3CCCCC3)c2)=N1`, the pIC50 in experiment [1] is 8.03. Also, the inhibition in experiment [3] came out at 25%.

In the case of `C[C@@H]1COC(c2cccc(OC(=O)NC3CCCCC3)c2)=N1`, in experiment [1], the negative-log IC50 (pIC50) was 7.80. The inhibition in experiment [3] turned out to be 16%.

Consider `CC1(C)COC(c2cccc(OC(=O)NC3CCCC3)c2)=N1`, for which the pIC50 in experiment [1] was 7.19. The same compound showed an inhibition in experiment [3] of 28%.

Consider `CCCNC(=O)Oc1cccc(-c2nc3ncncc3o2)c1`, for which the pIC50 in experiment [1] is 5.35. Also, the inhibition in experiment [2] is 18%.

As for `COC(=O)[C@H]1COC(c2cccc(OC(=O)NC3CCCCC3)c2)=N1`, the pIC50 in experiment [1] was 7.05. Also, the inhibition in experiment [3] is 35%.

`CCCNC(=O)Oc1cccc(-c2nc3ncccc3o2)c1`: in experiment [1], the pIC50 is 6.17. The compound further gave an inhibition in experiment [3] of 29%.

As for `CC1(C)COC(c2cccc(OC(=O)NC3CCCCC3)c2)=N1`, the pIC50 in experiment [1] is 7.34. Besides, the inhibition in experiment [3] came out at 20%.

On to `O=C(NC1CCCCC1)Oc1cccc(C2=NCCO2)c1`, for which the pIC50 in experiment [1] is 8.92. This compound also had an inhibition in experiment [3] of 22%.

As for `CCCNC(=O)Oc1cccc(C2=NCCO2)c1`, the pIC50 in experiment [1] was 7.48. The compound also came in with an inhibition in experiment [3] of 32%.

As to `O=C(NC1CCCCC1)Oc1cccc(C2=N[C@@H](Cc3ccccc3)CO2)c1`, the pIC50 in experiment [1] was 5.68. In experiment [3], the inhibition was determined as 17%.

In the case of `O=C(NC1CCCCC1)Oc1cccc(C2=N[C@H](Cc3ccccc3)CO2)c1`, the pIC50 in experiment [1] was 6.23. This compound also yielded an inhibition in experiment [3] of 14%.

Take `C[C@H]1COC(c2cccc(OC(=O)NC3CCCC3)c2)=N1`: the pIC50 in experiment [1] was 6.96. For the same compound, in experiment [3], the inhibition was 28%.

For the compound `C[C@H]1COC(c2cccc(OC(=O)NC3CCCCC3)c2)=N1`, the pIC50 in experiment [1] is 7.29. Moreover, in experiment [3], the inhibition was 28%.

Turning to `C[C@@H]1CN=C(c2cccc(OC(=O)NC3CCCCC3)c2)O1`, the pIC50 in experiment [1] is 7.14. Besides, in experiment [2], the inhibition was 13%.

Take `CCCNC(=O)Oc1cccc(-c2nc3ccccc3o2)c1`: in experiment [1], the pIC50 is 5.52. The compound also gave an inhibition in experiment [3] of 26%.

For `O=C(NC1CCCCC1)Oc1cccc(C2=N[C@@H](Cc3c[nH]c4ccccc34)CO2)c1`, in experiment [1], the pIC50 is 5.72. This compound gave an inhibition in experiment [3] of 25%.

`O=C(NC1CCCC1)Oc1cccc(C2=NCCO2)c1`: the pIC50 in experiment [1] is 7.89. In experiment [4], this compound displayed an inhibition of 10%.
